Legend:
[1] = tested on: Botryosphaeria berengeriana; assay: Antifungal activity against Botryosphaeria berengeriana at 50 mg/L relative to control; assay type: functional
[2] = tested on: Botrytis cinerea; assay: Antifungal activity against Botrytis cinerea at 50 mg/L relative to control; assay type: functional
[3] = tested on: Fusarium graminearum; assay: Antifungal activity against Gibberella zeae at 50 mg/L relative to control; assay type: functional
[4] = tested on: Bipolaris maydis; assay: Antifungal activity against Bipolaris maydis at 50 mg/L relative to control; assay type: functional
[5] = Cytotoxicity against multi-drug resistant human KBv200 cells after 72 hrs by MTT assay; assay type: functional, cell-based; conditions: KBv200, 72 h
Procedure, shortened: (§1)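 MTT read-out after 72 h exposure to compound. KB are drug-sensitive human oral carcinoma cells. KBv200 are the vincristine-induced multidrug-resistant derivative overexpressing ABCB1. Values are means of three independent experiments, each run in quadruplicate, with coefficients of variation below 10%.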

[6] = tested on: Rhizoctonia solani; assay: Antifungal activity against Rhizoctonia solani at 50 mg/L relative to control; assay type: functional
[7] = tested on: KB; assay: Cytotoxicity against human KB cells after 72 hrs MTT assay; assay type: functional, cell-based; procedure, shortened: as §1

Compound: Cc1cc(Oc2nc3c(c(C)nc4sc5c(c43)CCCC5)c(=O)n2-c2ccccc2)ccc1Cl
- inhibition at 50 µg/mL [1]: 39%
- inhibition at 50 µg/mL [2]: 73%
- inhibition at 50 µg/mL [3]: 31%
- inhibition at 50 µg/mL [4]: 52%
- IC50 [5]: 72.2 µM
- inhibition at 50 µg/mL [6]: 22%
- IC50 [7]: 84.3 µM

Compound: Cc1nc2sc3c(c2c2nc(Oc4ccc(F)cc4Cl)n(-c4ccccc4)c(=O)c12)CCCC3
- inhibition at 50 µg/mL [1]: 67%
- inhibition at 50 µg/mL [2]: 88%
- inhibition at 50 µg/mL [3]: 54%
- inhibition at 50 µg/mL [4]: 67%
- IC50 [5]: > 100 µM
- inhibition at 50 µg/mL [6]: 79%
- IC50 [7]: > 100 µM

Compound: CCCNc1nc2c(c(C)nc3sc4c(c32)CCCC4)c(=O)n1-c1ccccc1
- inhibition at 50 µg/mL [1]: 29%
- inhibition at 50 µg/mL [2]: 57%
- inhibition at 50 µg/mL [3]: 20%
- inhibition at 50 µg/mL [4]: 47%
- IC50 [5]: 25.4 µM
- inhibition at 50 µg/mL [6]: 24%
- IC50 [7]: 17.4 µM

Compound: Cc1nc2sc3c(c2c2nc(Oc4ccc(Br)cc4)n(-c4ccccc4)c(=O)c12)CCCC3
- inhibition at 50 µg/mL [1]: 83%
- inhibition at 50 µg/mL [2]: 83%
- inhibition at 50 µg/mL [3]: 65%
- inhibition at 50 µg/mL [4]: 81%
- IC50 [5]: > 100 µM
- inhibition at 50 µg/mL [6]: 68%
- IC50 [7]: 68.9 µM

Compound: Cc1ccc(Oc2nc3c(c(C)nc4sc5c(c43)CCCC5)c(=O)n2-c2ccccc2)cc1
- inhibition at 50 µg/mL [1]: 56%
- inhibition at 50 µg/mL [2]: 80%
- inhibition at 50 µg/mL [3]: 31%
- inhibition at 50 µg/mL [4]: 76%
- IC50 [5]: 67.3 µM
- inhibition at 50 µg/mL [6]: 61%
- IC50 [7]: 48.3 µM

Compound: O=c1[nH]cc(F)c(=O)[nH]1 [FLUOROURACIL]
- IC50 [7]: 12.5 µM

Compound: Cc1nc2sc3c(c2c2nc(Oc4cc(F)cc(F)c4)n(-c4ccccc4)c(=O)c12)CCCC3
- inhibition at 50 µg/mL [1]: 61%
- inhibition at 50 µg/mL [2]: 83%
- inhibition at 50 µg/mL [3]: 31%
- inhibition at 50 µg/mL [4]: 48%
- IC50 [5]: 39.9 µM
- inhibition at 50 µg/mL [6]: 74%
- IC50 [7]: 52.5 µM

Compound: CC(C)(C)C(=O)C(Oc1ccc(Cl)cc1)n1cncn1 (configuration not stated) [TRIADIMEFON]
- inhibition at 50 µg/mL [2]: 78%
- inhibition at 50 µg/mL [3]: 59%
- inhibition at 50 µg/mL [6]: 91%

Compound: CCCCNc1nc2c(c(C)nc3sc4c(c32)CCCC4)c(=O)n1-c1ccccc1
- inhibition at 50 µg/mL [1]: 76%
- inhibition at 50 µg/mL [2]: 100%
- inhibition at 50 µg/mL [3]: 83%
- inhibition at 50 µg/mL [4]: 79%
- IC50 [5]: 32.8 µM
- inhibition at 50 µg/mL [6]: 89%
- IC50 [7]: 32 µM

Compound: Cc1ccc(Cl)c(Oc2nc3c(c(C)nc4sc5c(c43)CCCC5)c(=O)n2-c2ccccc2)c1
- inhibition at 50 µg/mL [1]: 50%
- inhibition at 50 µg/mL [2]: 88%
- inhibition at 50 µg/mL [3]: 23%
- inhibition at 50 µg/mL [4]: 48%
- IC50 [5]: > 100 µM
- inhibition at 50 µg/mL [6]: 63%
- IC50 [7]: > 100 µM

Compound: Cc1nc2sc3c(c2c2nc(Oc4ccc(F)cc4F)n(-c4ccccc4)c(=O)c12)CCCC3
- inhibition at 50 µg/mL [1]: 50%
- inhibition at 50 µg/mL [2]: 78%
- inhibition at 50 µg/mL [3]: 38%
- inhibition at 50 µg/mL [4]: 71%
- IC50 [5]: > 100 µM
- inhibition at 50 µg/mL [6]: 63%
- IC50 [7]: > 100 µM

Compound: Cc1nc2sc3c(c2c2nc(Oc4ccccc4)n(-c4ccccc4)c(=O)c12)CCCC3
- inhibition at 50 µg/mL [1]: 56%
- inhibition at 50 µg/mL [2]: 85%
- inhibition at 50 µg/mL [3]: 15%
- inhibition at 50 µg/mL [4]: 76%
- IC50 [5]: 61.9 µM
- inhibition at 50 µg/mL [6]: 65%
- IC50 [7]: 54.2 µM

Compound: Cc1nc2sc3c(c2c2nc(Oc4cccc(F)c4)n(-c4ccccc4)c(=O)c12)CCCC3
- inhibition at 50 µg/mL [1]: 78%
- inhibition at 50 µg/mL [2]: 98%
- inhibition at 50 µg/mL [3]: 58%
- inhibition at 50 µg/mL [4]: 90%
- IC50 [5]: > 100 µM
- inhibition at 50 µg/mL [6]: 84%
- IC50 [7]: > 100 µM

Compound: Cc1nc2sc3c(c2c2nc(Oc4ccc([N+](=O)[O-])cc4)n(-c4ccccc4)c(=O)c12)CCCC3
- inhibition at 50 µg/mL [1]: 61%
- inhibition at 50 µg/mL [2]: 85%
- inhibition at 50 µg/mL [3]: 46%
- inhibition at 50 µg/mL [4]: 67%
- IC50 [5]: > 100 µM
- inhibition at 50 µg/mL [6]: 68%
- IC50 [7]: > 100 µM

Compound: Cc1cccc(Oc2nc3c(c(C)nc4sc5c(c43)CCCC5)c(=O)n2-c2ccccc2)c1
- inhibition at 50 µg/mL [1]: 78%
- inhibition at 50 µg/mL [2]: 99%
- inhibition at 50 µg/mL [3]: 65%
- inhibition at 50 µg/mL [4]: 81%
- IC50 [5]: > 100 µM
- inhibition at 50 µg/mL [6]: 91%
- IC50 [7]: > 100 µM

Compound: COc1cccc(Oc2nc3c(c(C)nc4sc5c(c43)CCCC5)c(=O)n2-c2ccccc2)c1
- inhibition at 50 µg/mL [1]: 67%
- inhibition at 50 µg/mL [2]: 66%
- inhibition at 50 µg/mL [3]: 42%
- inhibition at 50 µg/mL [4]: 76%
- IC50 [5]: > 100 µM
- inhibition at 50 µg/mL [6]: 76%
- IC50 [7]: > 100 µM

Reference: ChEMBL document CHEMBL1156123, “A facile synthesis and biological activity of novel tetrahydrobenzo[4',5']thieno[3',2':5,6]pyrido[4,3-d]pyrimidin-4(3H)-ones” (Bioorg Med Chem Lett, 2009)
